This excerpt belongs to a sample that is enriched for hits.
PGC1a Ac signal: raises PGC1a acetylation signal in U2OS cells; U2OS PGC1a acetylation AlphaScreen, overnight; activation, % at 15.6 µM; 350,000 tested, 0.21% active;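 active = every replicate reaching activation of at least 50%, whatever the mean replicate activation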;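 note: hits raise the AlphaScreen acetylation signal above neutral controls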
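System: Flag-PGC1a/GCN5 U2OS cells | Quantity: 7000 cells/well | Times: Overnight compound treatment, 37 °C | Measured by: AlphaScreen proximity luminescence, anti-acetyl-lysine antibody | Dosing: One concentration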
Hits are given with their value; i = inactive.

SMILES	PGC1a Ac signal
C[C@@H]1CN([C@H](C)CO)C(=O)c2cc(-c3ccccc3)cnc2O[C@H]1CN(C)C(=O)Cc1ccccn1	i
CC(C)NC(=O)N(C)C[C@H]1OCCCC[C@@H](C)Oc2ccc(NC(=O)Cc3ccccc3)cc2C(=O)N([C@@H](C)CO)C[C@H]1C	i
Cc1cc(C=O)c(C)n1-c1ccc(NC2CCCC2)c([N+](=O)[O-])c1	i
O=[N+]([O-])c1ccc(N=Nc2c(Cl)cc(O)cc2Cl)cc1	53
C#CCN(C[C@@H]1[C@@H](OC(=O)NCc2ccccc2F)[C@@H](OC(=O)NCc2ccccc2F)Cn2c(=O)ccc(=O)n21)S(=O)(=O)c1ccc(C)cc1	i
C=CCn1c(SCc2c(C)noc2C)nc2ccccc2c1=O	74
N#Cc1ccsc1NC(=O)CSc1nnc(NC2CC2)s1	i
O=C(Nc1ccc(-c2cn3c(n2)SCC3)cc1)c1ccc2ccccc2n1	i
O=[N+]([O-])c1c(NCCCO)cc(Sc2nc3ccccc3s2)c2nonc12	i
Cc1[nH]nc2ncc(C(=O)c3ccccc3O)cc12	i
COc1ccc(CN(C)C[C@@H]2Oc3ccc(NS(=O)(=O)c4c(C)noc4C)cc3C(=O)N([C@@H](C)CO)C[C@@H]2C)cc1	i
O=C(O)CCCC(=O)Nc1ccc(Br)cc1C(=O)O	50
Nc1ccc(N2CCCCC2)cc1N1CCCCC1	54
O=C(CCCCCN1C(=O)c2cccc3cccc(c23)C1=O)NCc1cccnc1	494
Cn1c(=O)c2cc(S(=O)(=O)NCCC(=O)NCc3ccccc3Cl)ccc2n(C)c1=O	i
Cc1nc(C(C)N(C)Cc2nc(-c3ccc4c(c3)OCO4)no2)c(C)s1 (centres undefined)	i
Cc1ccc(NC2=C([N+](=O)[O-])CS(=O)(=O)C2)cc1	217.5
O=C(Nc1cc(C(F)(F)F)ccc1N1CCOCC1)c1ccccc1	63.2
COc1cc(/C=N/NC(=O)c2ccc(O)cc2)ccc1OCC(=O)Nc1cccc([N+](=O)[O-])c1	i
CCc1nnc(N/N=C/c2ccccc2Cl)n1N	i
CCCCC(=O)NCCc1cc2c(OC)ccc(OC)c2[nH]c1=O	i
CS(=O)(=O)Nc1ccc2c(c1)[C@@H]1C[C@H](CC(=O)N3CCc4ccccc4C3)O[C@@H](CO)[C@@H]1O2	i
COc1ccccc1/C=C1\SC(=S)N(CCC(=O)NCCCn2ccnc2)C1=O	121.5
Cc1nc([N+](=O)[O-])c(Br)n1Cc1ccc(Cl)c(Cl)c1	89.8
O=C1C2C3C=CC(C4CC34)C2C(=O)N1/N=C/c1c[nH]c2ccccc12 (centres undefined)	i
SMILES	PGC1a Ac signal
CCCCCC(=O)N1C[C@H](n2cc(-c3ccc(F)cc3)nn2)[C@@H](O)C[C@@H]1c1ccc(C)cc1	i
Cn1c(=O)c2c(ncn2CC(=O)O)n(C)c1=O	i
Cc1noc(C)c1CSc1nnc(-c2cccnc2)n1C1CCCCC1C (centres undefined)	i
COc1ccc(OC)c(N(CC(=O)Nc2ccccc2)S(C)(=O)=O)c1	i
Cc1cccc(N2C(=O)C(Cl)=C(N3CCOCC3)C2=O)c1	i
CN(C)CCNC(=O)c1cccc2c(-c3ccc(F)c(F)c3)coc12	78
Cc1ccc(-c2cc(C(=O)NCC3CCCO3)c3ccccc3n2)cc1C (centres undefined)	i
Cc1ccc(Cl)cc1N1CCN(C(=O)CSc2nnc3n2C(C)(C)Cc2ccccc2-3)CC1	52
Nc1nnc(CC(=O)N/N=C/c2ccccc2OCc2ccc(F)cc2)s1	i
CCOc1ccc(OCc2ccc(C(=O)NN=Cc3ccc[nH]3)cc2)cc1	i
O=C(N/N=C\c1ccc([N+](=O)[O-])o1)C1COc2ccccc2O1 (centres undefined)	117
CCOC(=O)c1ccc(NC(=O)CCS(=O)(=O)c2ccc(Br)s2)cc1	50.1
C[C@@H]1CN([C@@H](C)CO)C(=O)CCCn2nncc2CO[C@H]1CN(C)S(=O)(=O)c1ccc(Cl)cc1	i
CN(C)S(=O)(=O)N1CCC(Cc2ccccc2)CC1	62
CC(C)c1ccc(NC(=O)c2ccc3c(c2)CCN3S(C)(=O)=O)cc1	i
COc1ccc(N(C)S(=O)(=O)c2cccc(C(=O)Nc3ccc(-n4cnnn4)cc3)c2)cc1	67.0
Cc1cccc(Oc2nccc(C(F)(F)F)c2C(=O)Nc2ccc(F)cc2F)c1	i
CC(=NNC(=S)N1CCC1)c1ccccn1	190
O=C(c1ccc(F)cc1)N1CC(=O)N2[C@H](CO)[C@@H](c3ccc(C#CCC4CCCC4)cc3)[C@@H]2C1	i
O=C(C(Br)=Cc1ccccc1)c1ccccc1	159.7
Cc1ccc2c(Cl)cc(Cl)c(OCc3c(C)noc3C)c2n1	i
O=C(N/N=C/c1ccc([N+](=O)[O-])o1)c1ccc(O)cc1	64.4
O=C(Cc1ccccc1)N1CC[C@@H]2[C@H]1c1cc(C#Cc3ccccc3)ccc1N[C@@H]2CO	64.2
C[C@H](CO)N1C[C@H](C)[C@@H](CN(C)C(=O)CCN2CCCCC2)Oc2ncc(C#Cc3ccccn3)cc2C1=O	i
CCN(CC)CCOc1ccc(/C(=C(\Cl)c2ccccc2)c2ccccc2)cc1	79.9
SMILES	PGC1a Ac signal
COCC(=O)Nc1ccc2c(c1)OC[C@@H](C)N(CCc1ccccc1)C[C@H](C)[C@H](OC)CN(C)C2=O	i
CC[C@H](C)C1OC(=O)[C@@H](C)[C@@H](CC)NC(=O)[C@H](C)N(C)C(=O)C(C)(C)C(=O)C(C)NC(=O)[C@H](Cc2ccc(OC)cc2)N(C)C(=O)[C@H](C(C)C)N(C)C(=O)CNC(=O)[C@H](CC(C)C)N(C)C(=O)CNC1=O (some centres undefined)	i
CCOC(=O)c1c(NC(=O)/C=C/C(=O)O)sc(C)c1-c1ccc(C(C)(C)C)cc1	i
COc1ccc(CCn2c(-c3ccc(OC)cc3)nc3c(c(=O)c4ccccc4n3C)c2=O)cc1	109.0
C[C@H](CO)N1C[C@H](C)[C@H](CN(C)S(=O)(=O)c2ccccc2C#N)OCc2cnnn2CCCC1=O	i
OC(COc1ccc(CNCCc2ccc(C(F)(F)F)cc2)cc1)CN1CCCCC1 (centres undefined)	54
Cc1ccccc1OCC(=O)N/N=C/c1cc2ccccc2nc1Cl	59
O=C1C(Cl)=C(N2CCOCC2)C(=O)N1CCc1ccccc1	i
COc1ccc(NC(=O)C2(C)Cc3c(-c4cccc(NC(C)=O)c4)ccnc3O2)cn1 (centres undefined)	58
CC[C@H](C)[C@@H]1NC(=O)[C@@H](CC(C)C)NC(=O)[C@H](C(C)C)NC(=O)[C@H]2CSSC[C@H](NC1=O)C(=O)N2	i
CCN(C(=O)COC(=O)/C=C/c1cccc(Cl)c1)c1c(N)n(Cc2ccccc2)c(=O)[nH]c1=O	i
Cc1ccc(S(=O)(=O)OCCC2=CC(=O)CCN2Cc2ccccc2)cc1	i
CCOC(=O)CS(=O)(=O)c1nc(-c2ccccc2)cc(C(F)(F)F)n1	i
CCc1cc(C=NC2CCCCC2)c(O)s1	60.6
Cc1ccc(-n2c(SCC(N)=O)nnc2-c2ccc(S(=O)(=O)N3CCCCC3)cc2)c(C)c1	63
C[C@@H]1CN([C@H](C)CO)C(=O)CCCn2cc(nn2)CO[C@@H]1CN(C)C(=O)Nc1cccc2ccccc12	i
CN1/C(=C/C(=O)c2nc(S(C)(=O)=O)ncc2Cl)C(C)(C)c2ccccc21	i

From PubChem
